The values below come from article PMC3513776 (Journal of molecular recognition : JMR, 2012).

Each structure is given as a SMILES string.

One data set deals with A variant of human AGP (Homo sapiens, UniProt P19652). Description: ITC of drug binding to the separated A variant of AGP. The settings on record: 30°C.
For data set [1], the target named is F1*S variant of human AGP (Homo sapiens, UniProt P02763). Description: ITC of drug binding to the separated F1*S variant of AGP. The settings on record: 30°C. The essentials: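 F1*S variant resolved from re-purified commercial human AGP on copper(II) IMAC (20 mM HEPES pH 7.4 load; 0→100% 300 mM imidazole, 1 mL/min). Degassed protein (140 μM, 20 mM HEPES pH 7.4) titrated with 5→16 mM drug in dialysate, 240 s intervals, 360 rpm, 30°C. Drug-into-buffer dilution heat subtracted. Integrated peaks vs molar ratio fitted by Marquardt for n, Ka, ΔH.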

The conditions of data set [2]: cited from earlier work.
The subject of data set [3] is A and F1*S variants of human AGP. The settings on record: cited from earlier work.
The next data set deals with human AGP. Description: Isothermal titration calorimetry. In kind it is binding. The note with it: ITC, 30°C, heterogeneous AGP preparation.

For the compound `CN(C)CCC=C1c2ccccc2CCc2ccccc21` [amitriptyline], the thermodynamic binding signature entry on A variant of human AGP (A variant) is “dominant favorable entropy gain and a smaller, albeit favorable enthalpy gain”; in data set [1] (F1*S variant) it was “comparable enthalpy and entropy gains”. For the same compound, the “greater affinity for the A variant compared to the F1*S variant” value at A variant of human AGP (separated variants) came to 4 fold. In addition, in data set [1] (separated variants), the “lower binding affinity of the F1*S variant (vs A variant)” value turned out to be 4 fold. For the same compound, the “pKa of the N,N-dimethylpropan-1-amine side chain” value in data set [2] is reported as 9.2. Besides, the “difference in affinity between A and F1*S” value in data set [3] was above 20 fold.

Regarding `CN(C)CCCN1c2ccccc2Sc2ccc(Cl)cc21` [chlorpromazine], the “binding energetics, A versus F1*S variant” value at A variant of human AGP (separated variants) is “comparable for both variants”. In addition, in data set [3], the “affinity for both variants” value is “comparable”.

`CC(C)N(CCC(C(N)=O)(c1ccccc1)c1ccccn1)C(C)C` (stereo not drawn) [disopyramide]: in data set [3], the “affinity for the F1*S” value is given as “very low” and the “variant selectivity of binding” value is on record as “selectively bind to the A variant”.

Regarding `CN(C)CC/C=C1\c2ccccc2CSc2ccccc21` [dothepin], the “lower affinity for AGP compared to amitriptyline” value with human AGP was ~ 2.5 fold.

With `CN1CCN2c3ccccc3Cc3ccccc3C2C1` (stereo not drawn) [miaserine], the “lower affinity for AGP compared to amitriptyline” value in the data set with human AGP is reported as ~ 6 fold.
